Results pooled from the literature.
Lines come from different studies, so protocols differ.
Target: Homeodomain-interacting protein kinase 1 (HIPK1, Homo sapiens, UniProt Q86Z02)

Structure (SMILES)	assay	setting	measurement	result
O=C(O)c1ccc2c(c1)nc(Nc1ccccc1)c1ccncc12	enzyme activity, inhibitor, radiometric	1 µM	remaining activity	30%
Cn1cc(Cl)c2c(Oc3c(F)cc(Nc4cc(Cl)nc(N)n4)cc3F)ccnc21	cell-free assay, competition with immobilised ligand	0.1 µM	remaining binding	100%
Nc1ncnc2occ(-c3ccc(NC(=O)Nc4cc(C(F)(F)F)ccc4F)cc3)c12	cell-free assay, inhibitor	20 µM	remaining signal	0.1%
Cc1ccc(NC(=O)c2ccc(C)c(C(F)(F)F)c2)cc1C#Cc1nn(C2CCC(O)CC2)c2ncnc(N)c12 (centres unmarked)	cell-free assay	10 µM	remaining signal	107%
CC1=C(C#N)C(c2ccc3c(c2)c(NC(=O)c2ccccc2C)nn3C)C(C#N)=C(C)N1	cell-free assay, competition with immobilised ligand	1 µM	remaining binding	71%
FC(F)(F)Oc1cccc(-c2cnc3ccc(-c4ccncc4)nn23)c1	enzyme activity, inhibitor, radiometric	1 µM	activity vs control	29%
O=C(O)c1ccc2c(c1)nc(Nc1ccc(Cl)cc1)c1ccncc12	enzyme activity, inhibitor, radiometric	1 µM	remaining activity	6%
Cc1c[nH]c2nccc(Oc3c(F)cc(Nc4cc(Cl)nc(N)n4)cc3F)c12	cell-free assay, competition with immobilised ligand	0.1 µM	remaining binding	100%
O=C(O)c1ccc2c(c1)nc(Nc1ccc(F)c(Cl)c1)c1ncncc12	enzyme activity, inhibitor, radiometric	1 µM	remaining activity	6%
COc1cc2ncnc(Nc3ccc(F)c(Cl)c3)c2cc1OCCCN1CCOCC1	cell-free assay	0.5 µM	remaining signal	97.6%
CNC(=O)c1cc(Oc2ccc(NC(=O)Nc3ccc(Cl)c(C(F)(F)F)c3)cc2)ccn1	enzyme activity, inhibitor	10 µM	inhibition	61%
N#CCCc1ccc2c(c1)-c1[nH]c3ccc([N+](=O)[O-])cc3c1CC(=O)N2	cell-free assay	0.5 µM	remaining signal	97.9%
O=C(O)c1ccc2c(c1)nc(NCCc1cccc(Cl)c1)c1ncncc12	enzyme activity, inhibitor, radiometric	1 µM	remaining activity	35%
O=C(NCCCC1CCCCC1)c1ccc(CNC(=O)c2cnn(-c3ccccc3)c2C(F)(F)F)cc1	cell-free assay, competition with immobilised ligand	0.1 µM	remaining binding	99%
Cc1sc(C(=O)NC2COC2)cc1-n1cc(NC(=O)Nc2c(F)cccc2Cl)cn1	enzyme activity, inhibitor	10 µM	remaining activity	116%
CNC(=O)Nc1ccc2c(c1)CC[C@@]21OC(=O)N(CC(=O)N(Cc2ccc(F)cc2)[C@@H](C)C(F)(F)F)C1=O	cell-free assay, competition with immobilised ligand	1 µM	remaining binding	85%
Cc1ccc(Nc2nccc(N(C)c3ccc4c(C)n(C)nc4c3)n2)cc1S(N)(=O)=O	enzyme activity, inhibitor	0.3 µM	inhibition	11%
COc1cccc(Nc2nc3cc(C(=O)O)ccc3c3cnccc23)c1	enzyme activity, inhibitor, radiometric	1 µM	remaining activity	11%
CCN(CC)CCNC(=O)c1c(C)[nH]c(/C=C2\C(=O)Nc3ccc(F)cc32)c1C	enzyme activity, inhibitor	10 µM	inhibition	59%
CN1CC(Oc2cnc(C#N)cc2-c2ccn3nc(NC(=O)C4CC4)cc3c2)C1	enzyme activity, inhibitor	1 µM	inhibition	-3%
O=C(O)c1ccc2c(c1)nc(Nc1ccccc1)c1ncncc12	enzyme activity, inhibitor, radiometric	1 µM	remaining activity	11%
CC/C(=N\NC(=O)NCc1cccc(O)c1)c1ccc(O)c(C)c1O	enzyme activity, inhibitor	0.1 µM	inhibition	6.3%
CN([C@@H]1CCc2c(CC(=O)O)c3cc(S(C)(=O)=O)ccc3n2C1)S(=O)(=O)c1ccc(F)cc1	cell-free assay, competition with immobilised ligand	1 µM	remaining binding	77%
COc1cc2ncnc(Nc3ccc(Oc4ccccc4)cc3C)c2cc1OC	enzyme activity, inhibitor	1 µM	inhibition	1%
Cc1nccc(COC(=O)N2C[C@@H]3[C@@H](CNC(=O)c4ccc5[nH]nnc5c4)[C@@H]3C2)n1	cell-free assay, competition with immobilised ligand	1 µM	remaining binding	82%
COc1cccc(CCNc2nc3cc(C(=O)O)ccc3c3cncnc23)c1	enzyme activity, inhibitor, radiometric	1 µM	remaining activity	36%
COc1cc2c(N3CCN(C(=O)Nc4ccc(OC(C)C)cc4)CC3)ncnc2cc1OCCCN1CCCCC1	cell-free assay	0.5 µM	remaining signal	98.9%
CS(=O)(=O)c1cc(C2(NC(=O)c3cncc4c3cnn4-c3ccc(F)cc3)CC2)ccn1	cell-free assay, competition with immobilised ligand	1 µM	remaining binding	92%
O=C(O)c1ccc2c(c1)nc(NCCc1cccc(Cl)c1)c1ccncc12	enzyme activity, inhibitor, radiometric	1 µM	remaining activity	20%
